Reference: ChEMBL document CHEMBL3351414, “Novel 9'-substituted-noscapines: synthesis with Suzuki cross-coupling, structure elucidation and biological evaluation” (Eur J Med Chem, 2014)
Values belong to the compound of their own block, whether it stands above or below them. Activity calls are given as the source filed them. The calls are words filed in the database; no cut-off is given here.

How the values were obtained:
HeLa [1] = test: Effect on PCM1 protein in human HeLa cells assessed as accumulation of pericentriolar material at 25 uM after 24 hrs by immunofluorescence microscopy; type: functional, cell-based
Summary of the method: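 After 24 h at 25 µM, HeLa cells were stained with anti-PCM1 and Alexa-conjugated secondary antibody, with phalloidin-tetramethylrhodamine B for actin and DAPI for nuclei. Cells were imaged by confocal microscopy at 60×.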

PBL [2] = test: Cytotoxicity against PHA-stimulated human PBLs assessed as reduction in cell growth; type: cell-based
Summary of the method: (§1)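 Peripheral blood lymphocytes from healthy donors, tested either resting (no PHA) or PHA-stimulated. Value is the concentration reducing cell growth by 50%, mean ± SEM of three separate experiments.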

Jurkat [3] = test: Antiproliferative activity against human Jurkat cells assessed as reduction in cell viability after 72 hrs by MTT assay; type: functional, cell-based
Summary of the method: (§2)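 Cells kept in RPMI-1640 (Jurkat, SEM, RS4;11) or DMEM (A549, HeLa, IGROV-1, HT-29) with 10% FBS plus penicillin/streptomycin. 8×10^3 cells per well were left 18 h at 37 °C in 5% CO2. Medium was then replaced with fresh medium holding graded compound concentrations from 10 mM DMSO stocks. Cells were incubated 72 h and viability read by MTT. IC50 is the mean ± SEM from dose–response curves of at least three independent experiments.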

[4] = Antiproliferative activity against human SEM cells assessed as reduction in cell viability after 72 hrs by MTT assay; type: functional, cell-based; summary of the method: as §2
[5] = Antiproliferative activity against human RS4:11 cells assessed as reduction in cell viability after 72 hrs by MTT assay; type: functional, cell-based; conditions: RS4-11, 72 h; summary of the method: as §2
CCRF-CEM = test: Antiproliferative activity against human CEM cells assessed as reduction in cell viability after 72 hrs by MTT assay; type: functional, cell-based
LoVo = test: Antiproliferative activity against human LoVo cells assessed as reduction in cell viability after 72 hrs by MTT assay; type: functional, cell-based
HT-29 = test: Antiproliferative activity against human HT-29 cells assessed as reduction in cell viability after 72 hrs by MTT assay; type: functional, cell-based; conditions: HT-29, 72 h; summary of the method: as §2
A549 = test: Antiproliferative activity against human A549 cells assessed as reduction in cell viability after 72 hrs by MTT assay; type: functional, cell-based; conditions: A549, 72 h; summary of the method: as §2
IGROV-1 = test: Antiproliferative activity against human IGROV1 cells assessed as reduction in cell viability after 72 hrs by MTT assay; type: functional, cell-based; conditions: IGROV-1, 72 h; summary of the method: as §2
PBL [6] = test: Cytotoxicity against resting human PBLs assessed as reduction in cell growth; type: cell-based; summary of the method: as §1
Tubulin [7] = biological target: T1, Tubulin (Bos taurus, UniProt Q6B856+Q862L2+Q862F3); test: Inhibition of bovine brain tubulin assessed as extent of assembly preincubated for 15 mins by turbidimetry
Summary of the method: (§3)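 Bovine brain tubulin at 10 µM (1.0 mg/mL) in 0.8 M monosodium glutamate pH 6.6 with 4% DMSO and varying compound was preincubated 15 min at 30 °C, then chilled. GTP was added to 0.4 mM final and the temperature jumped from 0 to 30 °C. Turbidity was followed at 350 nm, scoring either maximum rate or extent of assembly at 20 min.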

Tubulin [8] = biological target: T1, Tubulin; test: Inhibition of bovine brain tubulin assessed as rate of assembly preincubated for 15 mins by turbidimetry; summary of the method: as §3
Tubulin [9] = biological target: T1, Tubulin; test: Displacement of [3H]colchicine from bovine brain tubulin assessed as rate of assembly after 10 mins by liquid scintillation counting
HeLa [10] = test: Antiproliferative activity against human HeLa cells assessed as reduction in cell viability after 72 hrs by MTT assay; type: functional, cell-based; summary of the method: as §2
Tubulin (Bos taurus) = Tubulin (Bos taurus) (UniProt Q6B856+Q862L2+Q862F3); test: Displacement of [3H]colchicine from bovine brain tubulin at 500 uM after 10 mins by liquid scintillation counting
HeLa [11] = test: Cell cycle arrest in human HeLa cells assessed as accumulation at G2/M phase after 24 hrs by flow cytometry; type: functional, cell-based
Summary of the method: (§4)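 5×10^5 HeLa or Jurkat cells exposed to graded compound concentrations for 24 h. Cells were fixed in ice-cold 70% ethanol, lysed with RNase A/0.1% Triton X-100 buffer and stained with propidium iodide. DNA content was read by flow cytometry. Phase percentages are mean ± SEM of three independent experiments.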

Jurkat [12] = test: Cell cycle arrest in human Jurkat cells assessed as accumulation at G2/M phase after 24 hrs by flow cytometry; type: functional, cell-based; summary of the method: as §4
HeLa [13] = test: Cell cycle arrest in human HeLa cells assessed as accumulation at G2/M phase at 10 to 25 uM after 24 hrs by flow cytometry; type: functional, cell-based; summary of the method: as §4
HeLa [14] = test: Cell cycle arrest in human HeLa cells assessed as accumulation at G2/M phase at 25 uM after 24 hrs by flow cytometry; type: functional; summary of the method: as §4
Jurkat [15] = test: Cell cycle arrest in human Jurkat cells assessed as accumulation at G2/M phase at 10 to 25 uM after 24 hrs by flow cytometry; type: functional, cell-based; summary of the method: as §4
HeLa [16] = test: Upregulation of cyclin B protein level in human HeLa cells at 25 uM after 24 hrs by Western blot analysis; type: functional, cell-based
HeLa [17] = test: Upregulation of cdc25c protein level in human HeLa cells at 25 uM after 24 hrs by Western blot analysis; type: functional, cell-based
HeLa [18] = test: Downregulation of cdc25c protein level in human HeLa cells at 25 uM after 24 hrs by Western blot analysis; type: functional, cell-based; conditions: in the assay text read “after 48 hrs” for “after 24 hrs”
Summary of the method: (§5)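 HeLa cells treated 24 or 48 h at 25 µM, then washed in PBS and lysed 30 min on ice. 20 µg protein per lane was resolved on 7.5–15% SDS-PAGE and blotted to PVDF. Blots were probed for cyclin B, p-cdc2 Tyr15, cdc25C and γH2A.X, with β-actin reprobe as loading control and ECL detection.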

HeLa [19] = test: Upregulation of aurora kinase A protein level in human HeLa cells at 25 uM after 24 hrs by Western blot analysis; type: functional, cell-based
HeLa [20] = test: Induction of DNA damage in human HeLa cells assessed as increase in phosphorylated form of histone gamma-H2A.X level at 25 uM after 24 hrs by Western blot analysis; type: functional, cell-based; summary of the method: as §5
HeLa [21] = test: Induction of apoptosis in human HeLa cells assessed as viable cells at 25 uM after 24 hrs using Annexin-V/PI staining by flow cytometry (reference value: 86.7 %); type: functional; conditions: read-out: Activity
HeLa [22] = test: Induction of apoptosis in human HeLa cells assessed as early apoptotic cells at 25 uM after 24 hrs using Annexin-V/PI staining by flow cytometry (reference value: 5.26 %); type: functional
HeLa [23] = test: Induction of apoptosis in human HeLa cells assessed as late apoptotic cells at 25 uM after 24 hrs using Annexin-V/PI staining by flow cytometry (reference value: 4.31 %); type: functional
HeLa [24] = test: Induction of apoptosis in human HeLa cells assessed as late necrotic cells at 25 uM after 24 hrs using Annexin-V/PI staining by flow cytometry (reference value: 3.70 %); type: functional
HeLa [25] = test: Induction of apoptosis in human HeLa cells after 24 to 48 hrs using Annexin-V/PI staining by flow cytometry; type: functional, cell-based
HeLa [26] = test: Induction of apoptosis in human HeLa cells at 6.2 to 50 uM using Annexin-V/PI staining by flow cytometry; type: functional, cell-based; conditions: TDE = time-dependent effect
HeLa [27] = test: Induction of apoptosis in human HeLa cells assessed as mitochondrial membrane depolarization after 24 to 48 hrs using JC-1 staining-based fluorescence assay; type: functional, cell-based
Summary of the method: (§6)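 Mitochondrial membrane potential was read with the JC-1 dye in HeLa cells after 24 or 48 h at graded concentrations. Data are mean ± SEM of three independent experiments.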

HeLa [28] = test: Induction of apoptosis in human HeLa cells assessed as mitochondrial membrane depolarization at 6.2 to 50 uM using JC-1 staining-based fluorescence assay; type: functional, cell-based; conditions: TDE = time-dependent effect; summary of the method: as §6
HeLa [29] = test: Induction of apoptosis in human HeLa cells assessed as ROS production at 6.2 to 50 uM after 24 to 48 hrs using H2-DCFDA -based flow cytometry relative to control; type: functional, cell-based
Summary of the method: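 HeLa cells incubated 24 or 48 h at the indicated concentrations, stained with H2-DCFDA and analysed by flow cytometry. Data are mean ± SEM of three independent experiments.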

HeLa [30] = test: Induction of apoptosis in human HeLa cells assessed as caspase 3 cleavage at 25 uM after 24 to 48 hrs by Western blot analysis; type: functional, cell-based
Summary of the method: (§7)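 HeLa cells treated 24 or 48 h at 25 µM, then lysed. 20 µg protein per lane was run on SDS-PAGE and transferred to PVDF. Membranes were probed 2 h at room temperature for cleaved caspase-9, caspase-3, cleaved PARP, Bcl-2, Mcl-1 or Bax, with peroxidase secondary antibody and ECL. β-Actin reprobe served as loading control.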

HeLa [31] = test: Induction of apoptosis in human HeLa cells assessed as caspase 9 cleavage at 25 uM after 24 to 48 hrs by Western blot analysis; type: functional, cell-based; summary of the method: as §7
HeLa [32] = test: Induction of apoptosis in human HeLa cells assessed as PARP cleavage at 25 uM after 24 to 48 hrs by Western blot analysis; type: functional, cell-based; summary of the method: as §7
HeLa [33] = test: Induction of apoptosis in human HeLa cells assessed as reduction in Bcl-2 expression at 25 uM after 24 hrs by Western blot analysis; type: functional, cell-based; summary of the method: as §7
HeLa [34] = test: Induction of apoptosis in human HeLa cells assessed as reduction in Bcl-2 expression at 25 uM after 48 hrs by Western blot analysis; type: functional, cell-based; summary of the method: as §7
HeLa [35] = test: Induction of apoptosis in human HeLa cells assessed as reduction in Mcl-1 expression at 25 uM after 24 hrs by Western blot analysis; type: functional, cell-based; summary of the method: as §7
HeLa [36] = test: Induction of apoptosis in human HeLa cells assessed as reduction in Mcl-1 expression at 25 uM after 48 hrs by Western blot analysis; type: functional, cell-based; summary of the method: as §7
HeLa [37] = test: Downregulation of phosphorylated form of cdc25c protein level in human HeLa cells at 25 uM after 24 hrs by Western blot analysis; type: functional, cell-based; summary of the method: as §5

SMILES: COC(=O)Nc1nc2cc(C(=O)c3cccs3)ccc2[nH]1
- Activity (HeLa [1]): Active

- IC50 (Jurkat [3]): 11.3 µM
- IC50 (CCRF-CEM): 25.8 µM
- IC50 (LoVo): 28.8 µM
- IC50 (HT-29): 47.8 µM
- IC50 (A549): > 100 µM
SMILES: COc1ccc(-c2c3c(c(OC)c4c2OCO4)[C@H]([C@H]2OC(=O)c4c2ccc(OC)c4OC)N(C)CC3)cc1
- IC50 (PBL [2]): > 200 µM
- IC50 [4]: 15.1 µM
- IC50 [5]: 12.6 µM
- IC50 (IGROV-1): 55.6 µM
- IC50 (PBL [6]): > 200 µM

- IC50 (Tubulin [7]): > 400 µM
- IC50 (Tubulin [8]): > 400 µM
- IC50 (Tubulin [9]): > 400 µM
- IC50 (HeLa [10]): 30.8 µM
- IC50 (Jurkat [3]): 33.6 µM
- IC50 (CCRF-CEM): 6.9 µM
- IC50 (LoVo): 57.1 µM
- IC50 (HT-29): 72.7 µM
- IC50 (A549): 59.7 µM
- inhibition (Tubulin (Bos taurus)): 13%
SMILES: COc1ccccc1-c1c2c(c(OC)c3c1OCO3)[C@H]([C@H]1OC(=O)c3c1ccc(OC)c3OC)N(C)CC2
- IC50 (PBL [2]): 42.4 µM
- IC50 [4]: 22.2 µM
- IC50 [5]: 13.8 µM
- IC50 (IGROV-1): 90.9 µM
- IC50 (PBL [6]): > 200 µM

- IC50 (Tubulin [7]): > 400 µM
- IC50 (Tubulin [8]): > 400 µM
- IC50 (Tubulin [9]): > 400 µM
- IC50 (HeLa [10]): 7.4 µM
- IC50 (Jurkat [3]): 5.4 µM
- IC50 (CCRF-CEM): 5.2 µM
- IC50 (LoVo): 42.8 µM
- IC50 (HT-29): 36.5 µM
- inhibition (Tubulin (Bos taurus)): 14%
SMILES: COc1ccc2c(c1OC)C(=O)O[C@@H]2[C@H]1c2c(c(-c3ccccc3)c3c(c2OC)OCO3)CCN1C
- IC50 (PBL [2]): 54.9 µM
- Activity (HeLa [11]): Dose-dependent effect
- Activity (Jurkat [12]): Dose-dependent effect
- Activity (HeLa [13]): Active
- Activity (HeLa [14]): >80%
- Activity (Jurkat [15]): Active
- Activity (HeLa [16]): Active
- Activity (HeLa [17]): Active
- Activity (HeLa [18]): Active
- Activity (HeLa [19]): Active
- Activity (HeLa [20]): Active
- viability at 25 µM (HeLa [21]): 7.53%
- Activity (HeLa [22]): 15.9%
- Activity (HeLa [23]): 18.4%
- Activity (HeLa [24]): 18.1%
- Activity (HeLa [25]): Dose-dependent effect
- Activity (HeLa [26]): tde
- Activity (HeLa [27]): Dose-dependent effect
- Activity (HeLa [28]): tde
- Activity (HeLa [29]): Active
- Activity (HeLa [30]): Active
- Activity (HeLa [31]): Active
- Activity (HeLa [32]): Active
- Activity (HeLa [33]): inactive
- Activity (HeLa [34]): Active
- Activity (HeLa [35]): Active
- Activity (HeLa [36]): Active
- Activity (HeLa [37]): Active
- IC50 [4]: 3.2 µM
- IC50 [5]: 2.4 µM
- IC50 (IGROV-1): 68.1 µM
- IC50 (PBL [6]): > 200 µM
